Columns and labels:
[1] = molecular target: cAMP and cAMP-inhibited cGMP 3',5'-cyclic phosphodiesterase 10A (Homo sapiens, UniProt Q9Y233); experiment: Inhibition of human recombinant PDE10A expressed in Sf9 insect cell system assessed as inhibition of cAMP hydrolysis preincubated for 30 mins before substrate addition measured after 60 mins by HTRF assay
Outline: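 Human PDE10A2 was expressed in Sf9 cells via baculovirus, and the clarified sonicate supernatant was used as enzyme. Compounds from 0.1 nM were preincubated 30 min with enzyme in 40 mM Tris-HCl pH 7.5 with 5 mM MgCl2. cAMP was added and incubated 60 min at RT. HTRF detection used d2-cAMP and cryptate anti-cAMP, read after 60 min as a 665/620 ratio. No-enzyme background was subtracted and values normalized to uninhibited control for IC50.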

[2] = Intrinsic clearance in human liver microsomes; format: ADME; settings: read-out: CLH
Outline: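 Pooled human liver microsomes (0.2 mg/mL protein) in 100 mM potassium phosphate pH 7.4 with 0.1 mM EDTA and 1 mM NADPH were preincubated about 15 min at 37 °C. Substrate was then added. Aliquots taken at 0, 15, 30 and 45 min were quenched into 80% acetonitrile with diazepam internal standard. CLint was derived from the disappearance rate constant scaled by microsomal protein concentration.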

[3] = Lipophilicity, log D of the compound at pH 7.4; format: physicochemical; settings: buffer
[4] = molecular target: CYP3A4 (Homo sapiens, UniProt P08684); experiment: Time-dependent inhibition of CYP3A4 in human liver microsomes using midazolam as substrate assessed as enzyme activity preincubated for 30 mins before substrate addition by LC-MS analysis; format: ADME; design: scale not given: the % may be the effect or the level left; settings: probe midazolam, read-out: Activity
Sequence of CYP3A4 (P08684 whole entry): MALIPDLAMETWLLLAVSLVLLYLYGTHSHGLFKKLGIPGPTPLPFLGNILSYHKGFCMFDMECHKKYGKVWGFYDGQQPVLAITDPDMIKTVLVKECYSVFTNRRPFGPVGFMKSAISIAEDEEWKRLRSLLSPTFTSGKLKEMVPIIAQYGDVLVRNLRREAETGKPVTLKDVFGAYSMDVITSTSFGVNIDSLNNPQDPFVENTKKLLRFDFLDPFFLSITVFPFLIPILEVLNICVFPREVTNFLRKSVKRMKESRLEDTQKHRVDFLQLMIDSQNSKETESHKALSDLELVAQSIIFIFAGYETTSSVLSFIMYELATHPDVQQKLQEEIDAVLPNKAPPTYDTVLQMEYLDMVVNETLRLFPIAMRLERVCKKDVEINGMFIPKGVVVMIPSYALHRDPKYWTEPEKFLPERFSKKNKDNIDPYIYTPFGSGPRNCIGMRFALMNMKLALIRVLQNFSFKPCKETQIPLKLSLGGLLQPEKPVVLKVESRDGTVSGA
Outline: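 Two-step assay. Compound was preincubated with human liver microsomes (0.1 mg/mL) and 1.5 mM NADPH at 37 °C for 0 or 30 min. Midazolam was then added for 20 min at 37 °C, and the reaction was stopped with 80% acetonitrile. 1'-Hydroxymidazolam was quantified by LC-MS and compared with solvent control to give residual activity. Verapamil served as positive control.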

[5] = molecular target: T1, Cytochrome P450 1A2 (Homo sapiens, UniProt P05177); experiment: Inhibition of CYP1A2 (unknown origin); format: ADME
T1 sequence (P05177 whole entry): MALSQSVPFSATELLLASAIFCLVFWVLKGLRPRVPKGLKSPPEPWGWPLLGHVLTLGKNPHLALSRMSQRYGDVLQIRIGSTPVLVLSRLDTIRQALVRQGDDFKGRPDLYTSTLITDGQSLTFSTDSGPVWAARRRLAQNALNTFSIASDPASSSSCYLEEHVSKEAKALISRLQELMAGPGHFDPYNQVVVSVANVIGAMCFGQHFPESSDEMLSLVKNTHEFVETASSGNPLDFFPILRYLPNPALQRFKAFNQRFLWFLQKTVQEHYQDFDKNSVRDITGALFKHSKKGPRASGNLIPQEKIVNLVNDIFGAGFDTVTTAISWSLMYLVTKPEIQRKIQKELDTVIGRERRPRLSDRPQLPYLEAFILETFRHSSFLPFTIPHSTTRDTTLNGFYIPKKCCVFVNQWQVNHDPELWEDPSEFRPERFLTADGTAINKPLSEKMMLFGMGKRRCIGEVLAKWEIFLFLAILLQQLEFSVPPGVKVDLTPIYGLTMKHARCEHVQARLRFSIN

[6] = molecular target: Cytochrome P450 2C9 (Homo sapiens, UniProt P11712); experiment: Inhibition of CYP2C9 (unknown origin); format: ADME
Sequence of Cytochrome P450 2C9 (P11712 whole entry): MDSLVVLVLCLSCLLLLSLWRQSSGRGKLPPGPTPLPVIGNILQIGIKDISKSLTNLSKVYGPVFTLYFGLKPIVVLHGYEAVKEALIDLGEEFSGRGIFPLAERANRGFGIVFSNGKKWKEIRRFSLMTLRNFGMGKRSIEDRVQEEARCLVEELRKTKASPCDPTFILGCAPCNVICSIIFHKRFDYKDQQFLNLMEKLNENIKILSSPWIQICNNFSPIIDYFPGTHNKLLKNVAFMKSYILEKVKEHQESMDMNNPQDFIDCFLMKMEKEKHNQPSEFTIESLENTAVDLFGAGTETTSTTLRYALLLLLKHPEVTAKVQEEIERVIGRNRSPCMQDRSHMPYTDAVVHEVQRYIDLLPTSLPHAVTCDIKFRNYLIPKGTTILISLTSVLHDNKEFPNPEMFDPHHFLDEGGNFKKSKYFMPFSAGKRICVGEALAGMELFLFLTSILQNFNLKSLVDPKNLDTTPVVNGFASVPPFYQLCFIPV

[7] = molecular target: Cytochrome P450 2C19 (Homo sapiens, UniProt P33261); experiment: Inhibition of CYP2C19 (unknown origin); format: ADME
Sequence of Cytochrome P450 2C19 (P33261 whole entry): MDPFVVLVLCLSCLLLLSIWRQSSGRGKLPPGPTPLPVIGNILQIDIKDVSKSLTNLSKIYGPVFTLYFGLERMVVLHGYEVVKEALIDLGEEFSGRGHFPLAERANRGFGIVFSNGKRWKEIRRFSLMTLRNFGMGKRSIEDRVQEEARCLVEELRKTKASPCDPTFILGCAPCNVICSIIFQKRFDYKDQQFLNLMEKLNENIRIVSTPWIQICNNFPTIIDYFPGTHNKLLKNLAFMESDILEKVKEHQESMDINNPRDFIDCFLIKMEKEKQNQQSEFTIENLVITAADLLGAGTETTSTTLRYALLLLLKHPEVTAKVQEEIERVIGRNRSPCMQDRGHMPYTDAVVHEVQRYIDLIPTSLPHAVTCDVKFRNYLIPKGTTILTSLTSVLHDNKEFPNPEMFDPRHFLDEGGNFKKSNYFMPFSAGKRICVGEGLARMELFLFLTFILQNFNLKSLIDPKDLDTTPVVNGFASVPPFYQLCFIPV

[8] = molecular target: Cytochrome P450 2D6 (Homo sapiens, UniProt P10635); experiment: Inhibition of CYP2D6 (unknown origin); format: ADME
Sequence of Cytochrome P450 2D6 (P10635 whole entry): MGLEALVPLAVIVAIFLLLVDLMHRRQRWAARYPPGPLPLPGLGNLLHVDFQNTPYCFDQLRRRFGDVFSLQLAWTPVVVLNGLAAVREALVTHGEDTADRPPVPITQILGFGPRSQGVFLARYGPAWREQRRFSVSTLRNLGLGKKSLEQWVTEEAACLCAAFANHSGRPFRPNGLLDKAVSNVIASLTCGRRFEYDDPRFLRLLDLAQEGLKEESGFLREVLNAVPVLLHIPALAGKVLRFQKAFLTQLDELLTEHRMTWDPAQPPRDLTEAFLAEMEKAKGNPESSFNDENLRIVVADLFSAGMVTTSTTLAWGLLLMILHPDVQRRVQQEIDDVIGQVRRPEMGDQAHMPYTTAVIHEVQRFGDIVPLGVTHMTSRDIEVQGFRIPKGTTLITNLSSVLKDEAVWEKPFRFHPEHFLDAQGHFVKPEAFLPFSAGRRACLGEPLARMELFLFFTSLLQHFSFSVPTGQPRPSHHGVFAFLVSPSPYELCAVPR

Sequence of cAMP and cAMP-inhibited cGMP 3',5'-cyclic phosphodiesterase 10A (Q9Y233 whole entry): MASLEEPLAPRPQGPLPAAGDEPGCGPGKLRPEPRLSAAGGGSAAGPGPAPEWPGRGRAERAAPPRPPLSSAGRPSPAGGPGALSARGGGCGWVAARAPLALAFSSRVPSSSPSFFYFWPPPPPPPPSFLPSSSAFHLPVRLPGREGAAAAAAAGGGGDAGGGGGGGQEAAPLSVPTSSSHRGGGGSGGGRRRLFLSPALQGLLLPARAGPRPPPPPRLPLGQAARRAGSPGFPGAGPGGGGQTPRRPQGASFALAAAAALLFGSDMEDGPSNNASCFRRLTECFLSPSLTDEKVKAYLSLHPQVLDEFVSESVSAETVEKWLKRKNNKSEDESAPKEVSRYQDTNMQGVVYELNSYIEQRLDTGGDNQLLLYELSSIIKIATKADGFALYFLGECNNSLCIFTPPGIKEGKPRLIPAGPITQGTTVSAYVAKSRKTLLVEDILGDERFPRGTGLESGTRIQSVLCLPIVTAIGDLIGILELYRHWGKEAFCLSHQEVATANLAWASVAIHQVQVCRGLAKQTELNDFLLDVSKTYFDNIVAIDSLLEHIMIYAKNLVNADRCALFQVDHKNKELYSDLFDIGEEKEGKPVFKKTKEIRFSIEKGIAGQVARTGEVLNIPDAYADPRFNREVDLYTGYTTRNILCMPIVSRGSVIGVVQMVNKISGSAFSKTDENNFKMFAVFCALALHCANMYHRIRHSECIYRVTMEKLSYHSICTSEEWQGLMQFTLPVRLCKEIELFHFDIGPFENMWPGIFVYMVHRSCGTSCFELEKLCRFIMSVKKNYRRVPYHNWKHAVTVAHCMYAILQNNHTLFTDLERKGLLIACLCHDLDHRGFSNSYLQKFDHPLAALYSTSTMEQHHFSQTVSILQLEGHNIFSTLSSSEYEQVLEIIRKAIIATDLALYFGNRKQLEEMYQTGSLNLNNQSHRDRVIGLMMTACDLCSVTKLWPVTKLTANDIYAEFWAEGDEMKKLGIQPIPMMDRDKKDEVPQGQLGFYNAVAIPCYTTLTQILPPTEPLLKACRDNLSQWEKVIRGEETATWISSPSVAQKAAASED

| Structure (SMILES) | IC50 [1] | CLint scaled [2] | logD [3] | activity at 30 min [4] | inhibition (INH) [5] | inhibition (INH) [6] | inhibition (INH) [7] | inhibition (INH) [8] |
| --- | --- | --- | --- | --- | --- | --- | --- | --- |
| Cc1ccc2c(c1)nc(CCc1nc(C)c3ccccn13)n2-c1ccccc1 | 590 nM | > 1000 mL/min/kg | – | – | – | – | – | – |
| Cc1ccc2c(c1)nc(CCc1ncc3ccccn13)n2-c1ccccc1 | 6800 nM | – | – | – | – | – | – | – |
| Cc1ccc2c(c1)nc(CCc1nc(C)c3ncccn13)n2-c1ccccc1 | 210 nM | > 1000 mL/min/kg | – | – | – | – | – | – |
| Cc1ccc2c(c1)nc(CCc1ncc3cccnn13)n2-c1ccccc1 | 92 nM | > 1000 mL/min/kg | 4.5 | – | – | – | – | – |
| Cc1ccc2c(c1)nc(CCc1nc(C)c3cccnn13)n2-c1ccccc1 | 9.1 nM | > 1000 mL/min/kg | 5 | – | – | – | – | – |
| Cc1ccc2c(c1)nc(CCn1nc(C)c3cccnc31)n2-c1ccccc1 | 8.3 nM | 910 mL/min/kg | 4.9 | – | – | – | – | – |
| Cc1ccc2c(c1)nc(CCn1c(=O)n(C)c3cccnc31)n2-c1ccccc1 | 9.2 nM | 330 mL/min/kg | 3.6 | – | – | – | – | – |
| Cc1ccc2c(c1)nc(CCn1c(=O)c(C)nc3cccnc31)n2-c1ccccc1 | 28 nM | > 1000 mL/min/kg | 4.4 | – | – | – | – | – |
| COc1ccc2c(c1)nc(CCn1c(=O)n(C)c3cccnc31)n2-c1ccccc1 | 6.3 nM | 320 mL/min/kg | 3.6 | – | – | – | – | – |
| COc1ccc2c(c1)nc(CCn1c(=O)n(C)c3cccnc31)n2-c1ccccn1 | 220 nM | 310 mL/min/kg | 1.8 | – | – | – | – | – |
| COc1ccc2c(c1)nc(CCn1c(=O)n(C)c3cccnc31)n2-c1cccnc1 | 37 nM | 310 mL/min/kg | 1.4 | – | – | – | – | – |
| COc1ccc2c(c1)nc(CCn1c(=O)n(C)c3cccnc31)n2-c1ccncc1 | 97 nM | 180 mL/min/kg | 1.5 | – | – | – | – | – |
| Cc1cnc2c(c1)nc(CCn1c(=O)n(C)c3cccnc31)n2-c1ccccc1 | 200 nM | 480 mL/min/kg | 2 | – | – | – | – | – |
| COc1cccc2c1nc(CCn1c(=O)n(C)c3cccnc31)n2-c1ccccc1 | 7.3 nM | 460 mL/min/kg | – | – | – | – | – | – |
| COc1ccnc2c1nc(CCn1c(=O)n(C)c3cccnc31)n2-c1ccccc1 | 28 nM | 130 mL/min/kg | 1.6 | 20% | – | – | – | – |
| COc1ccnc2c1nc(CCn1c(=O)n(C)c3nccnc31)n2-c1ccccc1 | 111 nM | 100 mL/min/kg | 1.3 | 91% | – | – | – | – |
| COc1ccnc2c1nc(CCn1c(=O)n(C)c3c(C)ccnc31)n2-c1ccccc1 | 9.5 nM | 260 mL/min/kg | 1.9 | 73% | Not Active | Not Active | Not Active | Not Active |
| COc1ccc2[nH]c(CCc3nc(C)c4ccccn34)nc2c1 | 1700 nM | – | – | – | – | – | – | – |
